Bioassay records deposited in PubChem BioAssay by several laboratories.
An excerpt weighted towards active compounds, which were near 2.3% of everything screened.
DNA FID counter – counter-screen for HCV NS3 helicase inhibitors: DNA intercalator displacement; DNA fluorescent intercalator displacement, fluorescence; inhibition, % at 7.9 µM; 290,000 tested, 0.17% active; in the data active = inhibition above about 37%;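 also: higher means more ethidium bromide displaced from hairpin DNA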
TRPC6 inhibitor – inhibitors of mouse TRPC6 channel. Q61143. HEK293-TRPC6, membrane potential dye, ACh-evoked depolarization; stronger effect = lower value. B-score at 10 µM. 310,000 tested, 1.1% active;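 active = B-score under library mean minus 3 SD, initial fluorescence not abnormally high, positive integrated signal ratio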;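 also: B-score derived from integrated fluorescence ratio over the kinetic read; more negative B-score means stronger inhibition of depolarization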
TRPC6 act – mouse TRPC6 channel activation; Q61143; HEK293-TRPC6 membrane potential dye fluorescence; stronger effect = higher value; B-score at 10 µM; 310,000 tested, 0.13% active; AID 2550;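 active = B-score of the integrated fluorescence ratio above library mean plus 3 SD, and starting fluorescence ratio within library mean plus 5 SD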;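 also: higher score means more depolarization so channel activation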
TRPC4 inh – inhibitors of mouse TRPC4 channel. HEK293 TRPC4beta/mu-opioid, DAMGO-evoked Fluo4 calcium flux; stronger effect = lower value. B-score at 10 µM. 300,000 tested, 0.39% active. AID 2247;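 active = B-score over 3 SD under the library average, no early fluorescence shift, positive overall ratio signal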
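Assay system: TRPC4beta/mu-opioid receptor HEK293 cell line; compound dosing: single concentration per test compound; detection: Fluo4 Ca2+ flux fluorescence; evaluation: per-well B score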
TRPC4 agonist – TRPC4 (mouse) channel activation | B-score at 10 µM | AID 2237 | HEK293 TRPC4beta/mu-opioid, Fluo4 calcium fluorescence; stronger effect = higher value | 310,000 tested, 0.49% active;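 active = B-score above 5 SD of library B-scores, and initial fluorescence ratio not above library mean plus 5 SD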;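 also: positive B-score marks a calcium rise read as TRPC4 activation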
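Material: TRPC4beta and mu-opioid receptor HEK293 stable cells | Incubation: 45 min room-temperature Fluo4 loading, 110 s read | Detection: Kinetic Fluo4 calcium fluorescence | Measure: Integrated baseline-normalised fluorescence ratio, converted to per-well B score | Benchmarks: Low control buffer alone, high control maximal DAMGO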
TRPC4 potent – TRPC4 (mouse) allosteric potentiation; HEK293 TRPC4beta/mu-opioid, DAMGO EC20, Fluo-4 Ca2+ flux; stronger effect = higher value; 310,000 tested, 0.42% active; B-score at 10 µM;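 active = B-score of calcium response area above 5 SD of library B-scores, with initial fluorescence ratio within 5 SD of library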
Large screens that a line does not name were inactive.

CCOC(=O)Cn1c(=N)n(CCOc2ccc(OC)cc2)c2ccccc21	none
COCCNc1c2c(nc3c(-c4ccccc4)c(C)nn13)CCC2	none
COc1cccc(-c2nc(CS(=O)(=O)CC(=O)Nc3ccccc3Br)c(C)o2)c1	none
CC(C)(C)Cc1nnc(NC(=O)CCC2CCCCC2)s1	none
CCNC(=O)c1ccc(=O)n(Cc2ccc(Cl)cc2Cl)c1	none (no result: DNA FID counter)
N#C/C(=C\c1cccc([N+](=O)[O-])c1)C(=O)NCC1CCCO1 (configuration not stated)	TRPC4 potent 12
CN(C)C(CNC(=O)c1oc2ccccc2c1CSc1ncn[nH]1)c1ccco1 (configuration not stated)	TRPC4 inh -7
CC(C)n1c(=N)c(C(=O)NCCc2ccccc2)cc2c(=O)n3ccccc3nc21	TRPC6 inhibitor -10
CC(=O)O[C@H]1CC[C@@]2(C)C(CCC3C2CC[C@]2(C)OC(=O)CCC32)C1 (some centres not stated)	TRPC4 potent 10
Cc1nn(Cc2ccccc2Cl)c(C)c1C(=O)NC1=NCCS1	none
Oc1ccc(CCNc2ncnc3ccc(Cl)cc23)cc1	none
Cc1cc(C(=O)N2CCCC(N3CCN(Cc4ccc5c(c4)OCO5)CC3)C2)n[nH]1 (configuration not stated)	none
COc1ccccc1-n1c(SCC(=O)O)nc2c(sc(=S)n2-c2ccccc2C)c1=O	none
Cc1cc(Cl)cc(C)c1OCCCCCn1ccnc1	TRPC4 agonist 86
CC1CCC(C(C)C)C(OC(=O)CSc2nccc(=O)[nH]2)C1 (configuration not stated)	none
O=C(COC(=O)c1ccccc1C(=O)N1CCN(c2ccccc2)CC1)Nc1ccc(F)cc1	TRPC4 potent 17
CC(C)C(OC(=O)Cn1nnc2ccccc21)C(=O)NC1CCCC1 (configuration not stated)	none
Cc1ccc(-n2cc(CNCCc3ncc(C)[nH]3)c(-c3ccc(F)cc3)n2)cc1	TRPC4 agonist 133
COC(=O)c1ccc2c(c1)C(C)(C)C(/C=C/c1ccc(O)cc1)=[N+]2C	none
Cc1cccc(NC(=O)CSc2nnc(CNC(=O)c3ccco3)o2)c1	none
CN(Cc1nc(-c2ccc3c(c2)OCO3)no1)CC1(N2CCOCC2)CCCCC1	TRPC4 potent 35
COc1cc(NC(C)CCCN)c2ncccc2c1Oc1ccccc1 (configuration not stated)	TRPC4 agonist 83
O=C(Nc1c(C(=O)N2CCCCC2)cnn1-c1ccccc1)c1ccccc1F	none
CCCS(=O)(=O)c1ccc(COC(=O)Cc2ccc([N+](=O)[O-])cc2)cc1	none
COc1ccc(-c2nc(CN3CCN(C(=O)c4ccco4)CC3)c(C)o2)cc1OC	none
Cc1ccc(S(=O)(=O)N(C)c2ccc(C(=O)NCc3ccccc3F)cc2)cc1	none (no result: DNA FID counter)
c1ccc(-c2noc(CN3CCCC(OCc4ccccn4)C3)n2)cc1 (configuration not stated)	DNA FID counter 60
COC(=O)c1cc(C(=O)c2ccc(C(C)(C)C)cc2)c[nH]1	TRPC4 potent 10
N=c1c(C(=O)NCc2ccco2)cc2c(=O)n3ccccc3nc2n1Cc1ccc(Cl)cc1	TRPC4 potent 13
O=S(=O)(c1ccccc1Br)N1CCN(c2ncccn2)CC1	none
CCCCN(CC)CCNC(=O)Cn1cc2c(n1)-c1c(oc(C(=O)N3CCCC3)c1C)CC2	TRPC4 agonist 125
CC(C)c1ccc(OCc2ccc(C(=O)N3CCCC3)o2)cc1	TRPC4 potent 42
CCOC(=O)c1sc2nc(CC(=O)OC)nc(NCc3ccc(F)cc3)c2c1C	TRPC4 inh -9, TRPC4 agonist 98
Cc1ccc(-c2c(C(=O)N/N=C/c3ccc(OC(C)C)cc3)nnn2-c2nonc2N)cc1	TRPC4 potent 18
Cn1c(=O)cc(OCCCC(=O)NCCCN2CCN(Cc3ccccc3)CC2)c2ccccc21	TRPC4 potent 25
Cc1cc(/C=C2/C(=N)N3C(=NC2=O)SN=C3S(C)(=O)=O)c(C)n1-c1ccccc1F	TRPC4 inh -6
FC(F)(F)c1cnc(N2CCCN(C(=S)Nc3ccccc3)CC2)c(Cl)c1	TRPC4 agonist 159
COC(=O)c1cc(-c2cccc(OC)c2)c2c(=O)[nH]c(=O)n(C)c2n1	none
CCc1ccc2nc(N(CCCN(C)C)C(=O)c3ccc(S(=O)(=O)N4CCCC4)cc3)sc2c1	none
O=C(CCN1C(=O)C2CC=CCC2C1=O)Nc1cccc(Cl)c1 (configuration not stated)	none
COc1ccc(C2=NOC(Cn3c(Cc4ccc(Cl)cc4)nc4c3c(=O)n(C)c(=O)n4C)C2)cc1 (configuration not stated)	TRPC4 potent 10
Cc1ccc(C(CNS(=O)(=O)c2ccc([N+](=O)[O-])cc2)N2CCN(C)CC2)cc1 (configuration not stated)	TRPC4 inh -6 (no result: DNA FID counter)
CCN1CCN(CCCNC(=O)C2CCN(c3nnc(-n4cccc4)s3)CC2)CC1	none
OC(COc1ccccc1)CN1C2=NCCCN2c2ccccc21 (configuration not stated)	TRPC4 inh -5
CCN1CCCC1CNS(=O)(=O)c1c(C)cc(C)cc1C (configuration not stated)	TRPC4 agonist 86
CCN(CC(=O)NC1CCS(=O)(=O)C1)S(=O)(=O)c1ccc(Cl)cc1C(F)(F)F (configuration not stated)	none (no result: DNA FID counter)
Cc1ccc(S(=O)(=O)N(CC(=O)N(C(C)C)C(C)C)C(=O)N2CCN(C)CC2)cc1	none
CN1CCN(Cc2nc3c(c(=O)[nH]c(=O)n3C)n2Cc2c(F)cccc2Cl)CC1	TRPC4 agonist 80, TRPC4 potent 20 (no result: DNA FID counter)
COc1ccc(CNC(=O)C(C)NCc2ccc(S(N)(=O)=O)cc2)cc1 (configuration not stated)	TRPC4 inh -8
O=C(O)c1nn(CC(=O)N2CCN(c3ncc(C(F)(F)F)cc3Cl)CC2)c(=O)c2ccccc12	TRPC4 potent 15
CCN(CC)CCNC(=O)c1cc2c(-c3cccc(OC)c3)nn(C)c2s1	TRPC4 potent 17
Cc1ccc(OCC(=O)O/N=C(\N)Cc2cccs2)cc1C	none
CC12CC3CC(C)(C1)CC(C(=O)N1CCCC1)(C3)C2	TRPC4 inh -6
CCNS(=O)(=O)c1cc(OC)ccc1OC	DNA FID counter 38
CC1CCc2nc(NC(=O)CN3CCN(Cc4ccc5c(c4)OCO5)CC3)sc2C1 (configuration not stated)	TRPC4 inh -6
COc1ccc(-c2[nH]c3ccccc3c2SCCNC(=O)c2ccccc2)cc1	none
COc1ccc(OC)c2sc(N(CCN(C)C)C(=O)/C=C/c3cccs3)nc12	DNA FID counter 44
